WT yeast gro inh: growth inhibition of WT yeast, mitochondrial fusion screen. mitochondrial fusion phenotypic screen, WT strain. inhibition, % at 10 µM. 190,000 compounds, 2.1% hits. AID 1362; in the data active = inhibition above about 58%; tested in S. cerevisiae
ABCB1 inh: human ABCB1 inhibition, ABCG2 as counter-screen; P08183; CCRF-Adr cells, JC-1 efflux, flow cytometry; inhibition, % at 6.6 µM; 190,000 compounds, 0.067% hits; AID 1326; in the data active = inhibition above about 40%;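 also: higher value means more JC-1 retained so stronger ABCB1 efflux block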
Target sequence (P08183 whole entry, looked up): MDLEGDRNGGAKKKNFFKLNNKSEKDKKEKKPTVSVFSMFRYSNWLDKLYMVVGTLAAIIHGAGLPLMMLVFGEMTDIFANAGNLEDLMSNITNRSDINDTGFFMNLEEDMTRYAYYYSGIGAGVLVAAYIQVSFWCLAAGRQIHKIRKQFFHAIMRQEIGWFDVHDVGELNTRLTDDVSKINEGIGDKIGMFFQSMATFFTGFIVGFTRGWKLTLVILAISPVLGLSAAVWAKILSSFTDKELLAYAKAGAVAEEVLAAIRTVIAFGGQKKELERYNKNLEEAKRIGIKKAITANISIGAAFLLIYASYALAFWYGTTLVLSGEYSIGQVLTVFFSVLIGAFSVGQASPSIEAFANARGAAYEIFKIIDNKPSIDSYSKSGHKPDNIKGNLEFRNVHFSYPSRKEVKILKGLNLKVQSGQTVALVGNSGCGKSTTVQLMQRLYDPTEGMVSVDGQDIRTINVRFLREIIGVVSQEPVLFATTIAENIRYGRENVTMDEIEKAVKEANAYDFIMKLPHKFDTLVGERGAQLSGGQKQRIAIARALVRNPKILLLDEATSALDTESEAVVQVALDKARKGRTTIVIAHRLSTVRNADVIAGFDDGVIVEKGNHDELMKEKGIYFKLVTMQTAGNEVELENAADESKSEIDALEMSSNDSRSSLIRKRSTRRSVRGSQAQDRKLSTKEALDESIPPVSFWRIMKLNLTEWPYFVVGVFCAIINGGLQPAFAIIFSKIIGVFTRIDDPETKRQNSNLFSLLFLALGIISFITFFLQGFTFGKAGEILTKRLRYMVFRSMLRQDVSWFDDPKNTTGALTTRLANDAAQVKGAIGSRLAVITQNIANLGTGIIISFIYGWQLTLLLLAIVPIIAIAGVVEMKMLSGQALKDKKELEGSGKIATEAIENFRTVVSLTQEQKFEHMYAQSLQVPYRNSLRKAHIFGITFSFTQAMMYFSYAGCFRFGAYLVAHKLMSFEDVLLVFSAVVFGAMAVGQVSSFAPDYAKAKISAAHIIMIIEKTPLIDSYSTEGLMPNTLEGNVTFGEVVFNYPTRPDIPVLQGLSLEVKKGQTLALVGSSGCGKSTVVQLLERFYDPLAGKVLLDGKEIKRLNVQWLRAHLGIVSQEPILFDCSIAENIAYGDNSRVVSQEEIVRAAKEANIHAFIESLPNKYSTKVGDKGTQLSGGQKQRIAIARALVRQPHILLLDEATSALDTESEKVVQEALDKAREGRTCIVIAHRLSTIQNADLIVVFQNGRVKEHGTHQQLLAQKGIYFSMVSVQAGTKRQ
L major viab: reduces viability of Leishmania major promastigotes. inhibition, % at 10 µM. 200,000 compounds, 9% hits. resazurin fluorescence viability; in the data active = inhibition above about 50%;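 also: promastigotes grown with compound for 44 hours at 28 °C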
ABCG2 block: inhibitors of human ABCG2 transporter, ABCB1 counter-screen; IgMXP3 cells, JC-1 efflux, flow cytometry; 190,000 compounds, 0.1% hits; Q9UNQ0; inhibition, % at 6.6 µM;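 active = inhibition above 80%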
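Test system: IgMXP3 cells (ABCG2) mixed with DDAO far-red-labelled CCRF-Adr cells (ABCB1). Reagent: JC-1 transporter substrate. Compound dosing: single test compound dose, 6.6 µM final. Times: 10 min compound exposure, 25 °C. Detection: flow cytometry of retained JC-1 fluorescence. Read-out basis: efflux inhibition in percent versus controls. Controls: nicardipine and DMSO wells.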
RAM inhibit: blocks the yeast RAM network | S. cerevisiae dse1pr::URA3 reporter, 5-FOA growth OD615, 2 d; analog-sensitive cbk1-as2 kinase mutant strain | inhibition, % at 50 µM | 190,000 compounds, 1.8% hits | AID 868;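 active = inhibition above a set limit, 3 SD over mean compound inhibition, cut at about 8.4% in these data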;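 also: inhibition rescues growth on 5-FOA so higher OD means more RAM inhibition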
Large screens that a line does not name were inactive. Rows were chosen to be rich in hits. Some 12% of all compounds tested hit in one or more screens of this group.

C[C@@H](C(=O)Nc1cccc(S(=O)(=O)N2CCOCC2)c1)N1C(=O)C2CC=CCC2C1=O (stereo not given in full)	none
CC(Sc1nc(-c2ccc(F)cc2)cs1)C(=O)Nc1ccc(Cl)cn1 (stereo not given)	L major viab 61, RAM inhibit 10
Cc1ccc(NC2=C(Cl)C(=O)OC2OC(=O)c2ccccc2)c(C)c1 (stereo not given)	none
C/C(=N\NC(=O)c1ccncc1)C12CC3CC(CC(C3)C1)C2	none
O=C(CNC(=O)C1COc2ccccc2O1)N/N=C/c1ccc(O)cc1O (stereo not given)	L major viab 98
c1csc(-c2nc3c4ccccc4c4ccccc4c3[nH]2)c1	WT yeast gro inh 79.6
COc1ccc(CNCC(O)COc2cccc3c2OC(C)(C)C3)cc1 (stereo not given)	L major viab 86
COc1cc(/C=C/C(=O)Nc2nnc(C(C)(C)C)s2)cc(OC)c1OC	none
O=C(NCCCN1CCOCC1)c1ccc(Br)s1	none
Cc1ccc(C)c(N2C(=O)CC(N3CCN(Cc4ccc5c(c4)OCO5)CC3)C2=O)c1 (stereo not given)	L major viab 87.1
CCOC(=O)Cn1nnnc1C(CC)N(Cc1cccs1)Cc1cc2cc(C)ccc2[nH]c1=O (stereo not given)	L major viab 95
COc1cc(/C=C(\C#N)c2nc3ccccc3s2)cc([N+](=O)[O-])c1O	WT yeast gro inh 66.6
COc1cccc(NC(=O)Cn2c(=O)n(CC3CCCO3)c(=O)c3ccccc32)c1 (stereo not given)	none
CNC(=O)CSc1nnc(-c2ccncc2)n1Cc1ccccc1	none
N#C/C(=C\c1ccccc1)c1nc2ncccc2[nH]1	L major viab 66
CCCNC(=O)c1c[nH]c2ccc(S(=O)(=O)N(C)c3ccc(OCC)cc3)cc2c1=O	none
C/C(=N\NC(=O)COc1ccc(C#N)cc1)c1ccccc1OC(F)F	none
COc1ccc(Cc2n[nH]c(=S)n(N)c2=O)cc1	none
COc1ccc(OC)c(C(c2nnnn2C2CCCC2)N2CCN(c3ccccc3F)CC2)c1 (stereo not given)	L major viab 99.3
COc1ccc(CN(C)CC(=O)Nc2cc3oc4ccccc4c3cc2OC)c(OC)c1	L major viab 97
COC(=O)C1Cc2ccccc2CN1C(=O)CCl (stereo not given)	none
CN(C)C(CNC(=S)Nc1cccc(Cl)c1)c1ccccc1 (stereo not given)	none
CCC(=O)NC(c1ccc(OC)cc1)c1c(O)ccc2ccccc12 (stereo not given)	L major viab 99
COc1ccc(-c2cc(C(F)(F)F)n3nc(C(=O)NCCN4CCOCC4)cc3n2)cc1	none
Cc1cc(Br)c(NC(=O)COC(=O)CSc2nnc(-c3ccc(Cl)cc3)o2)c(Br)c1	L major viab 52
CC1CCC(C(C)C)C(OC(=O)C[n+]2cccc(C(N)=O)c2)C1 (stereo not given)	none
Cc1cccc2nc(CSc3nc4ccccc4o3)cn12	L major viab 64.4
Cn1c(CN2CCCCC2)nc2cc(NC(=O)c3cccc(Br)c3)ccc21	L major viab 98
CCCCNC(=S)NCc1ccc2[nH]c3c(c2c1)CCCC3	WT yeast gro inh 68.9
Cc1ccc(NC(=S)Nc2ccc3nc(-c4ccccn4)c(-c4ccccn4)nc3c2)cc1C	L major viab 72
Cn1c(=O)c2cc(S(=O)(=O)Nc3cc(C(=O)O)cc(C(=O)O)c3)ccc2n(C)c1=O	none
CN(C)S(=O)(=O)c1ccc(-c2ccccc2)cc1	none
O=C(/C=C/c1cn(-c2ccccc2)nc1-c1ccccc1)Nc1ccc(C(=O)O)cc1	RAM inhibit 8.9
O=C(NCCc1ccccc1)N1CCCC(CNS(=O)(=O)Cc2ccccc2)C1 (stereo not given)	none
CC(C)(C)NC(=O)c1nc2nc(-c3ccccc3)cc(C(F)(F)F)n2n1	none
CC(C)C(=O)NC(c1ccco1)c1c(O)ccc2ccccc12 (stereo not given)	none
CCCCCc1nc2ccccc2c(=O)n1NC(=O)c1c(O)c2cccc3c2n(c1=O)CCC3	none (no result: WT yeast gro inh, ABCB1 inh, ABCG2 block, RAM inhibit)
COc1ccc(/C=C/C(=O)c2cc(F)ccc2OC(=O)c2ccc(OC)c(OC)c2)cc1OC	L major viab 92
O=C(Cc1cccc2ccccc12)Nc1ccc(N2CCOCC2)cc1	none
COCCN(C(=O)CCc1nnc(CCc2c[nH]c3ccccc23)o1)C(C)C	none
COc1ccc(C2C(C(=O)NCc3ccccn3)CCC(=O)N2c2cc(OC)c(OC)c(OC)c2)cc1 (stereo not given)	none
Cc1ccc(NC(=O)N2N=C(c3ccc(F)cc3)CC2c2ccc(F)cc2)cc1 (stereo not given)	WT yeast gro inh 77
COC(=O)c1cc2occc2n1Cc1nc(-c2ccc(Cl)cc2)oc1C	none
COc1ccc(-c2csc(-c3cccs3)n2)c(OC)c1	none
COc1ccccc1CN=Cc1[nH]c2ccc(Br)c(Cl)c2c1O	WT yeast gro inh 67.5
CCCC1CCC(c2ccc(C(=O)NN)cc2)CC1 (stereo not given)	WT yeast gro inh 84
CCOC(=O)c1c(-c2ccccc2)csc1NC(=O)CSc1nncs1	WT yeast gro inh 59.1, RAM inhibit 10.9
CCOC(=O)c1cnn(-c2nc(-c3cccc(F)c3)cs2)c1C(F)(F)F	none
O=c1nc(SCc2cccc(C(F)(F)F)c2)nc2ccccn12	none
COc1ccc(S(=O)(=O)Nc2ccccc2OC)cc1NC(=O)Cc1cccs1	L major viab 100
S=C(NCCN1CCOCC1)Nc1ccc(Cl)cc1Cl	L major viab 96 (no result: ABCB1 inh)
CC(SCc1ccccc1)C(=O)Nc1ccccc1-c1ccccc1 (stereo not given)	L major viab 56.9
CC(C)C(=O)Nc1cccc(C(=O)Nc2nnc(C(C)C)s2)c1	L major viab 53
Cc1cc(C)c(C#N)c(SCc2nnc(-c3ccccc3[N+](=O)[O-])o2)n1	RAM inhibit 11.3
CCOC(=O)c1nnn(CC(=O)N2N=C(c3ccc(Cl)cc3)CC2c2ccc(OC)cc2)c1C(=O)OCC (stereo not given)	none
COc1ccc(-c2csc(Nc3ccccc3)n2)cc1	WT yeast gro inh 68.6
Cc1nc(NC(=O)/C=C/c2ccc(C(C)(C)C)cc2)sc1C(=O)N(C)C	L major viab 60.8
CCC(=O)Nc1ccc(Nc2ccccc2)cc1	L major viab 93
CCCc1sc(N/N=C/c2ccccn2)nc1-c1ccc(F)cc1	WT yeast gro inh 83, L major viab 96
O=C(C1CCCN(S(=O)(=O)c2cccc3cccnc23)C1)N1CCN(c2ccc(F)cc2)CC1 (stereo not given)	none
N#CCSc1nnc(Nc2ccccc2)s1	L major viab 64.9
O=C(CNc1ccccc1)N/N=C/c1cn(-c2ccccc2)nc1-c1ccccc1	L major viab 69.0
CSc1cccc(NC(=S)N2CCC(N(C)C3CCCCCC3)CC2)c1	L major viab 88
O=C(CNc1ccccc1)N/N=C/c1c[nH]c2ccccc12	none
COC(=O)c1sc(NC(=O)/C=C/c2ccc(C)o2)nc1C	none
CC(=O)Nc1sc(N)nc1-c1ccccc1	none

Screening data from PubChem.
